Compound activity as filed in PubChem BioAssay.
CAL PDZ FP-1: blocks peptide binding to human CAL PDZ domain; Q9HD26; purified CAL PDZ, TMR-peptide fluorescence polarization, 1 h; 0.02% of 330,000 active; inhibition, % at 20 µM;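 active = highest replicate inhibition of at least 40%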;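 also: plate controls were DMSO neutral control wells for no effect and unlabeled competitor peptide control wells for full effect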
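System: purified tagged CAL PDZ domain construct (CerCALP). Schedule: 1 h incubation at room temperature before polarization reading. Medium: 25 mM sodium phosphate pH 7.4, 150 mM NaCl, TCEP, IgG, Thesit. Read-out: percent inhibition from loss of millipolarization. Measured by: FP readout, S and P plane fluorescence. Probe or stimulus: fluorescent TMR peptide probe.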
Rce1 inhib: inhibitors of yeast Ras-converting enzyme | Q03530 | yeast membranes, quenched prenylated peptide cleavage fluorescence | calls only | 0.27% of 290,000 active | AID 2563;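 active = fall in fluorescence gain of 50% or more versus controls, with final raw signal at or below 3038400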;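 also: plate controls were neutral control wells for no effect and wells lacking membranes for full effect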
Target sequence (Q03530 whole entry, looked up): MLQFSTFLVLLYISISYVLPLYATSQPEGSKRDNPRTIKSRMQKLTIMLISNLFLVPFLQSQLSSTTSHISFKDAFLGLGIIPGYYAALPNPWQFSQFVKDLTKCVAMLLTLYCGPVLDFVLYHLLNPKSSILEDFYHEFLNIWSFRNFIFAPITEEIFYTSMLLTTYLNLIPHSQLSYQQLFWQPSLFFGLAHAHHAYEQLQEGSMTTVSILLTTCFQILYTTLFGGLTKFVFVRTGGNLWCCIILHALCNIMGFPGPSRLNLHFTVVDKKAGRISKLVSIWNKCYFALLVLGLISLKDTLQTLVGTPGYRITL
AI-2 QS modul: modulators of Vibrio harveyi AI-2 quorum sensing system; activity change, % at 7.5 µM; Vibrio harveyi JMH597 AI-2 luminescence/OD600 ratio, 9 h; hits give low values; strain lacks LuxN and CqsS sensors; 0 = neutral-control median; AID 2094; 0.4% of 300,000 active; in the data active = activity change below about -75%, passing the limit was not always enough;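 also: luminescence divided by OD600 gain over 9 h not by final OD600 alone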
ARNT TACC3 PPI: ARNT/TACC3 interaction disruption. Q9Y6A5. AlphaScreen His-ARNT PAS-B/GST-TACC3 binding, luminescence; TACC3 fragment carries E629A point mutation. inhibition, % at 9.99 µM. 0.66% of 390,000 active. AID 623870;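 active = mean inhibition of replicates at least 50% and at least half of replicates each reaching 50%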;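 also: 0% = complete ARNT plus TACC3 wells and 100% = ARNT alone without TACC3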
CAL PDZ FP-2: CAL PDZ (human) peptide binding inhibition; Q9HD26; purified CAL PDZ, TMR-peptide fluorescence polarization, 1 h; inhibition, % at 24.9 µM; 0.92% of 300,000 active;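 active = mean inhibition of at least 30% with at least half of replicates also reaching 30%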;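 also: 0% = DMSO neutral control and 100% = excess unlabeled competitor peptide PRC23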
ARNT Alpha ctr: counter-screen for ARNT/TACC3 inhibitors: AlphaScreen artifacts; 50% of 1,200 active; AC50, µM (top dose mostly 68 µM), for the others: top-dose activity change, negative = signal decrease; shares compounds with ARNT TACC3 PPI; His-ARNT PASB-GST AlphaScreen artifact counter-screen, luminescence; AID 651705;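 active = every separate test run was called active for a drop in luminescence, with AC50 within twice the top valid dose, actives reach about 71 µM in these data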
An asterisk follows results filed as active; [ ] = another dose, or the depositor's remark. A selection: hits, their analogues and other compounds. The true share with any hit is near 1.7%.

For Cc1ccnc2nc(C(=O)Nc3nc(-c4ccccn4)cs3)nn12 the results were CAL PDZ FP-1 -1, Rce1 inhib inactive, AI-2 QS modul 96, ARNT TACC3 PPI 66*, CAL PDZ FP-2 -6 and ARNT Alpha ctr 14µM*.
Screening c1ccc(NC2=NCCCCS2)cc1 returned CAL PDZ FP-1 0, Rce1 inhib inactive, AI-2 QS modul 2, ARNT TACC3 PPI 0 and CAL PDZ FP-2 -4.
Cc1ccc(CNC(=O)c2cc(-c3ccccc3)nn2CC2CC(c3cccnc3)=NO2)cc1 (centres undefined) was read as CAL PDZ FP-1 0, Rce1 inhib inactive, AI-2 QS modul 25, ARNT TACC3 PPI -3 and CAL PDZ FP-2 -5.
For Cn1c(CCc2ccccc2)nnc1SCC(=O)N1CCCC1 the results were CAL PDZ FP-1 -1, Rce1 inhib inactive, AI-2 QS modul 26, ARNT TACC3 PPI -8 and CAL PDZ FP-2 5.
Screening CC(C)(C)c1ccc(CNc2nc(-c3ccccn3)nnc2-c2ccccc2)cc1 returned ARNT Alpha ctr 3.7µM*.
For CCN(CC)c1ccc(C2NC(=O)c3ccccc3N2)cc1 (centres undefined) the results were CAL PDZ FP-1 0, ARNT TACC3 PPI -3 and CAL PDZ FP-2 -3.
`COc1ccc(C(=O)NCc2nnc(SCC(=O)Nc3cccc(C(F)(F)F)c3)o2)cc1OC` gave CAL PDZ FP-1 -1, Rce1 inhib inactive, AI-2 QS modul 1, ARNT TACC3 PPI -5 and CAL PDZ FP-2 1.
CCN(CC(=O)NCc1cccs1)S(=O)(=O)c1ccc(F)c(F)c1F was read as CAL PDZ FP-1 -2, Rce1 inhib inactive, AI-2 QS modul 18, ARNT TACC3 PPI -5 and CAL PDZ FP-2 1.
For N[C@H]1CC[C@H](CCn2cc(-c3ccccn3)nn2)O[C@@H]1CO the results were ARNT TACC3 PPI 77* and ARNT Alpha ctr 5.3µM*.
`O=c1[nH]cnc2c1C(c1ccccc1[N+](=O)[O-])c1c(nc[nH]c1=O)O2` gave CAL PDZ FP-1 -1, Rce1 inhib inactive, AI-2 QS modul 19, ARNT TACC3 PPI 50*, CAL PDZ FP-2 -2 and ARNT Alpha ctr -35%.
For O=C(NCc1cccs1)c1cc(-c2ccccc2)on1 the results were CAL PDZ FP-1 -3, Rce1 inhib inactive, AI-2 QS modul -5, ARNT TACC3 PPI -7 and CAL PDZ FP-2 -2.
`COCCn1c(SCC(=O)Nc2ccc(OC)cc2)nnc1-c1ccoc1C` gave CAL PDZ FP-1 -3, Rce1 inhib inactive, AI-2 QS modul 14, ARNT TACC3 PPI -28 and CAL PDZ FP-2 6.
O=C(COC(=O)c1ccc(Cl)nc1)Nc1ccc(Cl)cc1 was read as CAL PDZ FP-1 -2, ARNT TACC3 PPI 1 and CAL PDZ FP-2 4.
Screening COc1ccc(C2(C)NC(=O)NC2=O)cc1OC (centres undefined) returned CAL PDZ FP-1 -3, Rce1 inhib inactive, AI-2 QS modul -4, ARNT TACC3 PPI 1 and CAL PDZ FP-2 6.
Cc1cccc(S(=O)(=O)N[C@H]2CC[C@H](CCn3cc(-c4ccccn4)nn3)O[C@H]2CO)c1 was read as ARNT TACC3 PPI 90* and ARNT Alpha ctr 57µM*.
CCOc1ccc2c(c1)c(N=NC(=N)N)c(O)n2C was read as CAL PDZ FP-1 0, Rce1 inhib inactive, AI-2 QS modul 23, ARNT TACC3 PPI 36*, CAL PDZ FP-2 -3 and ARNT Alpha ctr -25%.
CCOC(=O)CSC1=C(C#N)C(c2ccc(OC)cc2)C2=C(CC(C)(C)CC2=O)N1 (centres undefined) was read as CAL PDZ FP-1 -2, Rce1 inhib inactive, AI-2 QS modul -7 and CAL PDZ FP-2 -3.
O=C(COC(=O)c1ccc(F)c(S(=O)(=O)N2CCOCC2)c1)c1ccccc1 was read as CAL PDZ FP-1 -3 and CAL PDZ FP-2 12.
O=C(COc1ccc(F)cc1Cl)Nc1ccc(N2CCOCC2)cc1N1CCOCC1 was read as CAL PDZ FP-1 -2, Rce1 inhib inactive, AI-2 QS modul 13 and CAL PDZ FP-2 -2.
`CC(=O)NC(c1cccs1)c1cc([N+](=O)[O-])c2cccnc2c1O` (centres undefined) gave CAL PDZ FP-1 -2, Rce1 inhib inactive, AI-2 QS modul 4, ARNT TACC3 PPI 60*, CAL PDZ FP-2 -6 and ARNT Alpha ctr 6.9µM*.
`CCOc1ccc(NC(=O)CN2CC(c3ccccc3)CC2=O)cc1` (centres undefined) gave CAL PDZ FP-1 1, Rce1 inhib inactive, AI-2 QS modul 25 and CAL PDZ FP-2 -3.
COc1ccc(S(=O)(=O)Nc2nc(C(F)(F)F)cs2)cc1 was read as CAL PDZ FP-1 -1, Rce1 inhib inactive, AI-2 QS modul 17, ARNT TACC3 PPI -3 and CAL PDZ FP-2 -1.
For O=C(Nc1ccc(N2CCOCC2)cc1)c1cc(F)c(F)cc1Cl the results were CAL PDZ FP-1 -4, Rce1 inhib inactive, AI-2 QS modul 13, ARNT TACC3 PPI -5 and CAL PDZ FP-2 -4.
CC(=O)NC(c1cccs1)c1cc(Cl)c2ccccc2c1O (centres undefined) was read as CAL PDZ FP-1 1, ARNT TACC3 PPI 6 and CAL PDZ FP-2 -5.
For C[C@H]1CN([C@@H](C)CO)C(=O)c2cc(NC(=O)Nc3cccc4ccccc34)ccc2O[C@@H]1CN(C)C(=O)Nc1ccc(C(F)(F)F)cc1 the results were ARNT TACC3 PPI active and ARNT Alpha ctr -31%[42 µM].
CCOc1ccc(Cl)cc1C(c1c(C)[nH][nH]c1=O)c1c(C)[nH][nH]c1=O was read as CAL PDZ FP-1 -1, Rce1 inhib inactive, AI-2 QS modul 5, ARNT TACC3 PPI active, CAL PDZ FP-2 5 and ARNT Alpha ctr 4%.
CCOC(=O)c1cccc(NC(=O)CSc2nnc(C)n2Cc2ccccc2)c1 was read as CAL PDZ FP-1 -3, Rce1 inhib inactive, AI-2 QS modul 48, ARNT TACC3 PPI -1 and CAL PDZ FP-2 0.
CC(C)Nc1nc(NC(C)C)nc(C(=O)OCCO)n1 was read as CAL PDZ FP-1 -1, Rce1 inhib inactive, AI-2 QS modul -16, ARNT TACC3 PPI 57* and ARNT Alpha ctr -13%.
O=C(N/N=C/c1c(Cl)nc2ccccn2c1=O)c1cccnc1 was read as CAL PDZ FP-1 -3, Rce1 inhib inactive, AI-2 QS modul 11, ARNT TACC3 PPI 57*, CAL PDZ FP-2 -4 and ARNT Alpha ctr -10%.
COc1ccc(C)cc1NC(=O)CSc1ccc(-c2ccccn2)nn1 was read as CAL PDZ FP-1 -3, Rce1 inhib inactive, AI-2 QS modul 9, ARNT TACC3 PPI 54*, CAL PDZ FP-2 0 and ARNT Alpha ctr 19µM*.
For Cc1cccc(N2CCN(C(=O)C(C)C)CC2)c1C the results were CAL PDZ FP-1 0, Rce1 inhib inactive, AI-2 QS modul 11 and ARNT TACC3 PPI -12.
For O=C(O)c1ccc(Br)c(S(=O)(=O)N2CCCC2)c1 the results were CAL PDZ FP-1 -3, Rce1 inhib inactive, AI-2 QS modul -5, ARNT TACC3 PPI 60*, CAL PDZ FP-2 -4 and ARNT Alpha ctr 10%.
`O=C(CCc1ccccc1)Nc1ccc2c(c1)OCO2` gave CAL PDZ FP-1 1, Rce1 inhib inactive, AI-2 QS modul -69 and ARNT TACC3 PPI -4.
CC(NC(=O)COC(=O)c1ccc([N+](=O)[O-])o1)c1ccccc1 (centres undefined) was read as CAL PDZ FP-1 1, ARNT TACC3 PPI 29*, CAL PDZ FP-2 -2 and ARNT Alpha ctr 1%.
